In assay [1] the test system is Mycolicibacterium smegmatis. In words: Antibacterial activity against Mycobacterium smegmatis mc2 155 after 72 hrs by MTT assay. Type of assay: functional. To be noted: str. MC2 155, 72 h. The method in brief: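 Broth dilution in Mueller-Hinton broth; compounds dissolved in DMSO, two-fold serial dilutions; inoculum adjusted to McFarland 0.5 and diluted to final 5 × 10^5 cfu/mL; cells pre-grown on Columbia blood agar with 5% horse blood, 37 °C, 72 h. Plates incubated 37 °C for 72 h; MIC read after MTT as lowest concentration inhibiting growth.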
For orientation: Formazan colour is commonly taken as a measure of viable cells.

For assay [2], the system named is Mycolicibacterium smegmatis MC2 155. Description: Inhibition of Multidrug resistance efflux pump in Mycobacterium smegmatis mc2 155 assessed as modulation of isoniazid-mediated antibacterial activity measuring ratio of isoniazid MIC to isoniazid and compound MIC at 4 mg/L after 72 hrs by MTT assay. The essentials: (§1)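 Checkerboard-type modulation by broth dilution in MHB with DMSO-dissolved modulators: either modulator held constant (half its MIC) with two-fold serially diluted antibiotic/EtBr, or antibiotic fixed with modulator serially diluted. Final inoculum 5 × 10^5 cfu/mL, 37 °C, 72 h, MTT read-out. Modulation factor quantifies shift in antibiotic/EtBr MIC; FICI assesses combination effect.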

Assay [3] has the same test system. Description: Inhibition of Multidrug resistance efflux pump in Mycobacterium smegmatis mc2 155 assessed as modulation of EtBr-mediated antibacterial activity measuring ratio of EtBr MIC to EtBr and compound MIC at 4 mg/L after 72 hrs by MTT assay. The essentials:
as §1

Assay [4] shares this test system. Description: Inhibition of Multidrug resistance efflux pump in Mycobacterium smegmatis mc2 155 assessed as modulation of rifampicin-mediated antibacterial activity measuring ratio of rifampicin MIC to rifampicin and compound MIC at 4 mg/L after 72 hrs by MTT assay. The essentials:
as §1

The test system is the same in assay [5]. Description: Inhibition of Multidrug resistance efflux pump in Mycobacterium smegmatis mc2 155 assessed as modulation of ethambutol-mediated antibacterial activity measuring ratio of ethambutol MIC to ethambutol and compound MIC at 64 mg/L after 72 hrs by MTT assay. The essentials:
as §1

The test system is the same in assay [6]. Description: Inhibition of Multidrug resistance efflux pump in Mycobacterium smegmatis mc2 155 assessed as modulation of EtBr-mediated antibacterial activity measuring reduction in MIC at 1/2 of MIC after 72 hrs by MTT assay relative to control. The method in brief:
as §1

Assay [7] shares this test system. Description: Inhibition of Multidrug resistance efflux pump in Mycobacterium smegmatis mc2 155 assessed as modulation of rifampicin-mediated antibacterial activity measuring fractional inhibitory concentration index at 64 mg/L after 72 hrs by MTT assay. The essentials: as §1
For assay [8] the test system is unchanged. In words: Inhibition of Multidrug resistance efflux pump in Mycobacterium smegmatis mc2 155 assessed as modulation of rifampicin-mediated antibacterial activity measuring reduction in MIC at 1/2 of MIC after 72 hrs by MTT assay relative to control. The method in brief: as §1
Assay [9] has the same test system. In words: Inhibition of Multidrug resistance efflux pump in Mycobacterium smegmatis mc2 155 assessed as inhibition of EtBr efflux measuring normalized fluorescence at half the MIC measured for 60 mins by spectrophotometry relative to control.
Assay [10] shares this test system. In words: Inhibition of Multidrug resistance efflux pump in Mycobacterium smegmatis mc2 155 assessed as modulation of EtBr-mediated antibacterial activity measuring ratio of EtBr MIC to EtBr and compound MIC at 64 mg/L after 72 hrs by MTT assay. The method in brief: as §1
For assay [11] the test system is unchanged. In words: Inhibition of Multidrug resistance efflux pump in Mycobacterium smegmatis mc2 155 assessed as modulation of ciprofloxacin-mediated antibacterial activity measuring ratio of ciprofloxacin MIC to ciprofloxacin and compound MIC at 64 mg/L after 72 hrs by MTT assay. The method in brief: as §1
The test system is the same in assay [12]. Description: Inhibition of Multidrug resistance efflux pump in Mycobacterium smegmatis mc2 155 assessed as modulation of isoniazid-mediated antibacterial activity measuring ratio of isoniazid MIC to isoniazid and compound MIC at 64 mg/L after 72 hrs by MTT assay. The essentials: as §1
Assay [13] shares this test system. In words: Inhibition of Multidrug resistance efflux pump in Mycobacterium smegmatis mc2 155 assessed as inhibition of EtBr efflux measuring relative fluorescence at 1/8 of MIC measured for 60 mins by spectrophotometry relative to control.
The test system is the same in assay [14]. In words: Inhibition of Multidrug resistance efflux pump in Mycobacterium smegmatis mc2 155 assessed as modulation of EtBr-mediated antibacterial activity measuring fractional inhibitory concentration index at 64 mg/L after 72 hrs by MTT assay. The method in brief:
as §1

Assay [15] shares this test system. Description: Inhibition of Multidrug resistance efflux pump in Mycobacterium smegmatis mc2 155 assessed as EtBr accumulation measuring relative fluorescence at lower MIC measured for 60 mins by spectrophotometry relative to control. The essentials:
(§2)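 Overnight 7H9/ADC culture (37 °C, 100 rpm) centrifuged and resuspended in PBS with 0.05% Tween 80 to OD600 0.4. Cells mixed 1:1 with test solutions containing 0.5 mg/L EtBr and 0.4% glucose, compounds from MIC down to 1/16 MIC. Fluorescence (ex 531/em 590 nm) read every 50 s at 37 °C for 60 min; repeated at least three times.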

The test system is the same in assay [16]. In words: Inhibition of Multidrug resistance efflux pump in Mycobacterium smegmatis mc2 155 assessed as inhibition of EtBr efflux measuring relative fluorescence at lower MIC measured for 60 mins by spectrophotometry relative to control.
The test system is the same in assay [17]. Description: Inhibition of Multidrug resistance efflux pump in Mycobacterium smegmatis mc2 155 assessed as EtBr accumulation measuring relative fluorescence at half the MIC measured for 60 mins by spectrophotometry relative to control. The method in brief:
as §2

Assay [18] shares this test system. In words: Inhibition of Multidrug resistance efflux pump in Mycobacterium smegmatis mc2 155 assessed as modulation of rifampicin-mediated antibacterial activity measuring ratio of rifampicin MIC to rifampicin and compound MIC at 64 mg/L after 72 hrs by MTT assay. The method in brief: as §1
The test system is the same in assay [19]. Description: Inhibition of Multidrug resistance efflux pump in Mycobacterium smegmatis mc2 155 assessed as EtBr accumulation measuring relative fluorescence at 1/8 of MIC measured for 60 mins by spectrophotometry relative to control. The essentials:
as §2

The test system is the same in assay [20]. In words: Inhibition of Multidrug resistance efflux pump in Mycobacterium smegmatis mc2 155 assessed as EtBr accumulation measuring relative fluorescence at MIC measured for 60 mins by spectrophotometry relative to control. The essentials:
as §2

Assay [21] has the same test system. Description: Inhibition of Multidrug resistance efflux pump in Mycobacterium smegmatis mc2 155 assessed as EtBr accumulation measuring relative fluorescence at 1/4 of MIC measured for 60 mins by spectrophotometry relative to control. The method in brief: as §2
Assay [22] shares this test system. Description: Inhibition of Multidrug resistance efflux pump in Mycobacterium smegmatis mc2 155 assessed as modulation of ethambutol-mediated antibacterial activity measuring ratio of ethambutol MIC to ethambutol and compound MIC at 32 mg/L after 72 hrs by MTT assay. The method in brief:
as §1

The test system is the same in assay [23]. Description: Inhibition of Multidrug resistance efflux pump in Mycobacterium smegmatis mc2 155 assessed as modulation of EtBr-mediated antibacterial activity measuring ratio of EtBr MIC to EtBr and compound MIC at 32 mg/L after 72 hrs by MTT assay. The essentials: as §1
Assay [24] has the same test system. Description: Inhibition of Multidrug resistance efflux pump in Mycobacterium smegmatis mc2 155 assessed as modulation of rifampicin-mediated antibacterial activity measuring ratio of rifampicin MIC to rifampicin and compound MIC at 32 mg/L after 72 hrs by MTT assay. The essentials:
as §1

For assay [25] the test system is unchanged. In words: Inhibition of Multidrug resistance efflux pump in Mycobacterium smegmatis mc2 155 assessed as modulation of ciprofloxacin-mediated antibacterial activity measuring ratio of ciprofloxacin MIC to ciprofloxacin and compound MIC at 32 mg/L after 72 hrs by MTT assay. The essentials:
as §1

For assay [26] the test system is unchanged. Description: Inhibition of Multidrug resistance efflux pump in Mycobacterium smegmatis mc2 155 assessed as modulation of EtBr-mediated antibacterial activity measuring fractional inhibitory concentration index at 32 mg/L after 72 hrs by MTT assay. The method in brief:
as §1

Assay [27] shares this test system. Description: Inhibition of Multidrug resistance efflux pump in Mycobacterium smegmatis mc2 155 assessed as modulation of isoniazid-mediated antibacterial activity measuring ratio of isoniazid MIC to isoniazid and compound MIC at 32 mg/L after 72 hrs by MTT assay. The method in brief:
as §1

For assay [28] the test system is unchanged. In words: Inhibition of Multidrug resistance efflux pump in Mycobacterium smegmatis mc2 155 assessed as modulation of rifampicin-mediated antibacterial activity measuring fractional inhibitory concentration index at 32 mg/L after 72 hrs by MTT assay. The method in brief:
as §1

For assay [29] the test system is unchanged. In words: Inhibition of Multidrug resistance efflux pump in Mycobacterium smegmatis mc2 155 assessed as modulation of rifampicin-mediated antibacterial activity measuring ratio of rifampicin MIC to rifampicin and compound MIC at 2 mg/L after 72 hrs by MTT assay. The method in brief: as §1
For assay [30] the test system is unchanged. Description: Inhibition of Multidrug resistance efflux pump in Mycobacterium smegmatis mc2 155 assessed as modulation of EtBr-mediated antibacterial activity measuring ratio of EtBr MIC to EtBr and compound MIC at 2 mg/L after 72 hrs by MTT assay. The method in brief:
as §1

Assay [31] shares this test system. Description: Inhibition of Multidrug resistance efflux pump in Mycobacterium smegmatis mc2 155 assessed as modulation of isoniazid-mediated antibacterial activity measuring ratio of isoniazid MIC to isoniazid and compound MIC at 2 mg/L after 72 hrs by MTT assay. The essentials:
as §1

The source of these data is ChEMBL document CHEMBL2021785, “Compounds of Alpinia katsumadai as potential efflux inhibitors in Mycobacterium smegmatis” (2012).

≈ marks a conversion by molar mass, not a printed value. Calls of active or inactive are those of the source. The rule behind the calls is not given here. Some results are limits rather than exact numbers.

In the case of `CC[C@@H](CO)NCCN[C@@H](CC)CO` [ETHAMBUTOL], 1 µg/mL (≈ 4.89 µM) was the least that counted as inhibitory in assay [1] (MIC).

Turning to `CCCCCCCC/C=C\CCCCCCCC(=O)O` [OLEIC ACID], the Ratio amounted to 1 in [2], 1 in [3] and 4 in assay [4]. In addition, the MIC in assay [1] amounted to 8 µg/mL (≈ 28.3 µM).

Take `O=C(/C=C/C=C/c1ccccc1)CCc1ccccc1`: the Ratio in assay [5] worked out at 1; in [10] it was 4; in [11], 1; in assay [12] it was 1; in assay [18], 4. Moreover, the fold change (FC) in [6] and in assay [8] was 4 throughout. Moreover, the fractional inhibitory concentration index (FICI) in assay [7] is 0.28; in assay [14] it was 0.27. Also, the normalized EtBr fluorescence relative to control in assay [9] came to 0.806. The inhibition entry in assay [13], in assay [19], in [20] and in assay [21] was “Active” in each case. Further, the inhibition result in [15] and in assay [16] was “Dose-dependent effect” throughout. This molecule also yielded an MIC in assay [1] of no less than 128 µg/mL. Also, the RFU in assay [17] turned out to be 19400.

For `CO[C@H]1/C=C/O[C@@]2(C)Oc3c(C)c(O)c4c(O)c(c(/C=N/N5CCN(C)CC5)c(O)c4c3C2=O)NC(=O)/C(C)=C\C=C\[C@H](C)[C@H](O)[C@@H](C)[C@@H](O)[C@@H](C)[C@H](OC(C)=O)[C@@H]1C` [RIFAMPIN], in [1], the MIC is 32 µg/mL (≈ 38.9 µM).

For the molecule `CCCCCCCCCCCCCCCCCC(=O)O` [STEARIC ACID], the Ratio in assay [10] is 1; in assay [12], 0.5. For the same molecule, in [1], the MIC was no less than 128 µg/mL.

On to `O=C(CCc1ccccc1)C[C@@H](O)/C=C/c1ccccc1`, for which the Ratio is 1 in [22]; 8 in assay [23]; 4 in assay [24]; 2 in assay [25]; 1 in assay [27]. Further, the fold change (FC) in assay [6] and in assay [8] was 4 in each case. Further, the normalized EtBr fluorescence relative to control in assay [9] stood at 0.72. The fractional inhibitory concentration index (FICI) in [26] was 0.25; in [28], 0.75. The molecule also gave an MIC in assay [1] of 64 µg/mL (≈ 228 µM). The RFU in [17] amounted to 15100.

In the case of `CCCCC/C=C\C/C=C\CCCCCCCC(=O)O` [LINOLEIC ACID], the Ratio in assay [29] was 2; in assay [30] it was 2; in assay [31] it was 1. For the same molecule, the MIC in assay [1] was determined as 4 µg/mL (≈ 14.3 µM).

`NNC(=O)c1ccncc1` [ISONIAZID] registered an MIC in assay [1] of 4 µg/mL (≈ 29.2 µM).

The MIC is the lowest concentration found to suppress growth. A lower MIC goes with a more susceptible organism.
